Source: ChEMBL document CHEMBL4513216, “Probing the Open Global Health Chemical Diversity Library for Multistage-Active Starting Points for Next-Generation Antimalarials” (ACS Infect Dis, 2020)

experiment: Toxicity liver stage against HepG2, at 10uM; format: cell-based; set-up: test concentration 10 uM, cell line HepG2-A16-CD81EGFP; conditions: human, HepG2-A16-CD81EGFP cells; read-out: INHIBITION
Method in brief: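 Uninfected HepG2-A16-CD81EGFP cells, 3 × 10^3 per well, 1536-well, plated on prespotted compound at 10 μM final, parasite-free screening media added to match infected plates; puromycin 10 μM positive, DMSO 0.5% negative; run in parallel with 48 h PbLuc assay at 37 °C, 5% CO2; viability by CellTiter-Glo luminescence, normalized to controls.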

Compound | cytotoxicity at 10 µM [%]
O[C@@]1(CN2CCN(Cc3ccncc3)CC2)CCCN2CCCC[C@@H]21 | 8.91
CS(=O)(=O)NC[C@H]1Cn2c(-c3ccccc3)cnc2CO1 | -2.96
O=C(c1ccnnc1)N1CCN2C[C@H](OCc3cccnc3)C[C@H]2C1 | -72.4
O=C(c1ccc(Cl)cc1)N1CCC(N2CCOC2=O)CC1 | 7.72
O=C1CSC(c2ccncc2)c2c[nH]nc2N1 (configuration not stated) | 13
Cc1cn2c(n1)CCC(NC(=O)CCn1ccnn1)C2 (configuration not stated) | -2.53
CCc1nsc(N2CCN(C(=O)COc3ccccc3)CC2)n1 | -3.49
CCCC(C)CS(=O)(=O)NCc1cccnc1N(C)C (configuration not stated) | 2.96
O=C1CN(C(=O)c2ccc(Cl)cc2)CC(O)CN1Cc1cccs1 (configuration not stated) | 0.331
CC(C)CNC(=O)[C@H]1C[C@H]2CN(C(=O)NCCc3ccccc3)C[C@@H]1O2 | 1.22
Cc1nc(CC(=O)N2CCC[C@H]2c2nc(C(C)C)no2)cs1 | -14.2
CCN(CC)C(=O)c1nc2c(s1)CCN(C(=O)Nc1ccccc1)CC2 | 12
Cc1ccsc1[C@@H]1CCN(C(=O)CCOc2ccccc2)C[C@H]1O | -0.602
Cc1nc(CN(C)C2CCCN(c3cccnn3)C2)oc1C (configuration not stated) | -12.4
c1cncc(CN2CC[C@@H]3[C@@H]2CCN3Cc2ccc3c(c2)OCO3)c1 | -3.04
CSCCC1c2nc[nH]c2CCN1Cc1[nH]c2ccc(F)cc2c1C (configuration not stated) | -5.65
Cc1cccc(CN2C(=O)C[C@H]3[C@@H]2CCN3CC2CC2)n1 | 6.59
CC(NC(=O)c1cn(CCC2CCCCC2)nn1)c1cnn(C)c1 (configuration not stated) | 6.2
COc1cncc(-n2nc(C)c(CC(C)=O)c2C)c1 | -12.8
CC(c1ccccn1)N(C)Cc1cccc(C(=O)Nc2nccn2C)c1 (configuration not stated) | 14.6
Clc1ccccc1-c1nnc(CSCCN2CCOCC2)o1 | 0.728

Compound | cytotoxicity at 10 µM [%]
Cc1ccc(C)n1-c1ccsc1C(=O)NCC(=O)N1CCCC1 | -143
CCc1cnc(CN(C)C2CCN(CC(=O)Nc3nccs3)C2)o1 (configuration not stated) | -18.7
CCc1ncnc2c1CCN(Cc1ccc(OC)cc1)CC2 | -0.00161
COc1ccc(Br)cc1CN(C)c1nc2c(cnn2C)c(=O)[nH]1 | 48.1
CN(Cc1ccc(F)cc1)C(=O)CN1CCOC(Cn2cncn2)C1 (configuration not stated) | -4.07
CC(CC(=O)N1CCC(c2nnc3n2CCC3)CC1)n1cccc1 (configuration not stated) | 8.11
COc1cccc(N2CCN(CC(O)c3cc(C)ccc3C)CC2)c1 (configuration not stated) | 4.91
COC(=O)COn1c(OC)nc2ccccc2c1=O | -4.73
CCN(CC1CCCO1)C(=O)Nc1cccc(Cl)c1OC (configuration not stated) | -21.4
CSc1ccc(C(CNC(C)=O)N2CCc3sccc3C2)cc1 (configuration not stated) | 6.84
c1cnc2c(C3CCN(Cc4ccsc4)CC3)n[nH]c2n1 | 1.34
c1cncc(N2CCOCC3(CCCN(Cc4cccs4)C3)C2)c1 (configuration not stated) | 14.8
CS(=O)(=O)c1cccc(C(N)c2ccccc2)c1 (configuration not stated) | -19.3
COCc1nc(C2CC2)nn1-c1cccc(F)c1 | 2.64
NC(=O)NCCC(=O)N1CCC(c2cc(Cc3ccccc3)n[nH]2)CC1 | 1.5
COc1ccc2c(c1)CN(CC1CC1)C(=O)CCN2CC(C)(C)O | -13.9
COC(=O)C(NC(=O)Nc1ccc(C(C)=O)cc1)C(C)C (configuration not stated) | 4.31
Cc1c(NC(=O)NC(C)CCO)cccc1OC1CCCC1 (configuration not stated) | -7.18
CCOc1cc(CN(C)CC(=O)O)ccc1OC(F)F | 7.99
Cc1cc(NCCCNS(C)(=O)=O)nc2ccccc12 | -4.69
CN(C)C(=O)CSc1nnc(CCNC(=O)OC(C)(C)C)o1 | 13.7

Compound | cytotoxicity at 10 µM [%]
CCc1ccc(CN(C)Cc2nc(-c3cnccn3)no2)nc1 | 3.57
Cc1ccc(N2CCCC3(CCN(C(=O)CC(F)(F)F)C3)C2)nn1 (configuration not stated) | -108
NC(=O)N1CCC(NCc2cc(C(F)(F)F)ccc2Cl)CC1 | -0.651
CCN(CC)C(CNCc1ccc(OC)c(F)c1)c1ccco1 (configuration not stated) | 15.2
O=C(N1CCCC1)N1CCC2(CCCN(CCOc3ccccc3)C2)C1 (configuration not stated) | 11.3
OC1(CN2CCC(Cc3ncccn3)CC2)CCCCC1 | 7.69
CCn1ccnc1CN1CCN(CC(O)c2ccccc2)CC1 (configuration not stated) | -7.41
C/C(=C\c1ccco1)CN(C)C(C)Cc1ccccn1 (configuration not stated) | 1.89
Cc1ccc(S(=O)(=O)Nc2ccc(-n3cccc3C(=O)O)c(C)c2)cc1 | -3.94
COc1cc(-c2cnnc(NCCSC)n2)cc(OC)c1OC | 3.98
CN(Cc1csc(-c2cccs2)n1)C(=O)CCn1ccccc1=O | 22.7
Cc1cccc(-c2nc(N)nc3c2CN(C(=O)c2ccncn2)C3C)c1 (configuration not stated) | 4.65
Cn1cc(-c2nc(C3CCN(S(C)(=O)=O)CC3)cc3c2ncn3C)cn1 | 1.39
Cc1nc(N2CCOCC2)nc2c1CCN(c1nccs1)CC2 | 7.37
CN(C(=O)c1ncn2c1CN(C)S(=O)(=O)c1ccccc1-2)C1CC1 | -131
Cc1c[nH]c(CN(C)c2nc(C3CCCC3)nc3c2cnn3C)n1 | -7.56
CC(=O)NCC1CCN(C(=O)c2c(C)[nH]c3ccc(Cl)cc23)CC1 | 8.11
NCC(=O)N1CCCC(O)(CN2CCN(c3ccccc3)CC2)CC1 (configuration not stated) | -7.58
O=C(c1cncs1)N1CCC(Cc2cnc3[nH]ccc3c2)CC1 | -3.94
CC(=O)N1CCN([C@@H]2CN(C(=O)c3ccccc3)C[C@H]2O)CC1 | -4.8
CN(CCC(O)c1ccccc1)c1cc(C2CC2)ncn1 (configuration not stated) | -141

Compound | cytotoxicity at 10 µM [%]
CCN1CCC(N2C[C@H]3OC(=O)N(CCc4cccc(Cl)c4)[C@H]3C2)CC1 | -5.4
O=C(CCc1ccccc1)N1CCn2cc(CN3CCCC3)nc2C1 | -1.66
CC1Cc2cc(-c3cncn3CC(=O)NC(C)(C)C)ccc2N1C (configuration not stated) | -40.5
CN(C)CC(=O)N1CCOCC(Cc2ccccn2)C1 (configuration not stated) | 5.88
Cc1cccc(OCCCNC(=O)Cn2ccc(C)cc2=O)c1 | -4.42
O=C(NC1CCN(Cc2ccc(F)cc2)CC1)c1ccc2c(c1)CCC2 | 2.55
O=C(N[C@@H]1CN(CC2CC2)[C@@H]2CCCO[C@@H]21)c1cscn1 | -109
CSc1cccc(CN(C)C(=O)Nc2nc(C)n(C)n2)c1 | 2.78
O=C(c1cnn2c1OCCC2)N1CCC2(CC1)OCCO2 | 7.91
Cc1ccc(CN2C(=O)CCC23CCC(NC2CCOC2)CC3)cc1 (configuration not stated) | -3.04
Cc1nc(CNC(=O)CCN2CCN(c3ccccn3)CC2)oc1C | -4.97
CC(C)SCc1cccc(NC2CCN(C)C2=O)c1 (configuration not stated) | 1.26
CCN(C)c1ncnc2c1CCN(C(=O)c1ccsc1)CC2 | -0.408
Cc1cn[nH]c1C1COCCN1Cc1c[nH]cn1 (configuration not stated) | -1.3
Cn1nc(CNC(=O)c2nc3ccccc3s2)c2c1CCOC2 | -3.16
Cc1nc(C(C)C)ncc1C(=O)N1CCCC(N2CCCC2)C1 (configuration not stated) | -20.1
Cn1cnnc1C1CCCN(C(=O)NCc2cc[nH]n2)C1 (configuration not stated) | -6.73
COCC(=O)N[C@H](C)c1onc(-c2ccc(F)cc2)c1C(=O)O | -8.15
O=C1CC(c2cccs2)Cc2[nH]c(=O)ccc21 (configuration not stated) | 0.185
